Measurements reported in ChEMBL document CHEMBL1147215, “Novel 2-aminobenzothiazoles as selective neuronal nitric oxide synthase inhibitors” (Bioorg Med Chem Lett, 2007).

Legend:
Homo sapiens = species on record: Homo sapiens; assay: Selectivity for human nNOS over human eNOS
Outline: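 Ratio of human eNOS IC₅₀ to human nNOS IC₅₀. Each IC₅₀ comes from radiolabelled arginine-to-citrulline conversion, with percent inhibition at 8–12 concentrations.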

Nitric oxide synthase 3 [1] = target: T1, Nitric oxide synthase 3 (Homo sapiens, UniProt P29474); assay: Inhibition of human endothelial NOS activity
T1 sequence (P29474 whole entry): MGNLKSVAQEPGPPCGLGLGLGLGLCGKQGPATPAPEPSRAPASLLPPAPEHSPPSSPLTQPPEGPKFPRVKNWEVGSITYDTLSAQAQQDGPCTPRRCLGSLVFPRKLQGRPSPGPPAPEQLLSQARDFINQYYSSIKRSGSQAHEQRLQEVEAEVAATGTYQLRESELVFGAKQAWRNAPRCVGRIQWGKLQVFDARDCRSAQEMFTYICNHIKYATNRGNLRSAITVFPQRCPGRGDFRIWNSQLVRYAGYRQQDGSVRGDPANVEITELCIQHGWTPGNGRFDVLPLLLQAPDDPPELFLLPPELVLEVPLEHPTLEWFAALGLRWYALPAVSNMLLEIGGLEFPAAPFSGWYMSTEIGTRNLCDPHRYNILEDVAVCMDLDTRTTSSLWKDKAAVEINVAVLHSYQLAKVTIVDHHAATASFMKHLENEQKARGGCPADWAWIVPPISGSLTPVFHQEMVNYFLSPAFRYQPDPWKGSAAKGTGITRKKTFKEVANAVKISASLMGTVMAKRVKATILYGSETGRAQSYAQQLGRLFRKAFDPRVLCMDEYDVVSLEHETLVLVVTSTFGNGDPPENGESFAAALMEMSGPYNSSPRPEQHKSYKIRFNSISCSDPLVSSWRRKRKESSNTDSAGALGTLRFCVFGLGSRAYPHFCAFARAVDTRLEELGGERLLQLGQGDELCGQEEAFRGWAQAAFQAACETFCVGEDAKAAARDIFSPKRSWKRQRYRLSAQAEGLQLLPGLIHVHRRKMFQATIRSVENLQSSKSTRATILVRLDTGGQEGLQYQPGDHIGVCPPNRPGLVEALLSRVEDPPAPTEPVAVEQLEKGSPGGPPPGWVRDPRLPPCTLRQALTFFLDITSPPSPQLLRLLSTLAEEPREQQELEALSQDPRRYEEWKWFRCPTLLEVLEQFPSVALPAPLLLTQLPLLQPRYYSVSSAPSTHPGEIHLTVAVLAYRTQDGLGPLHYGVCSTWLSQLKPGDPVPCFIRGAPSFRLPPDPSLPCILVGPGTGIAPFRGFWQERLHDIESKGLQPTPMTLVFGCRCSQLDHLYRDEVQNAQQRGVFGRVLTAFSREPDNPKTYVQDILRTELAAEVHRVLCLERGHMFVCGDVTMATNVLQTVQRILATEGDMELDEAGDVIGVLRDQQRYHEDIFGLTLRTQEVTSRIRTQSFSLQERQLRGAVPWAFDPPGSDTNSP
Outline: (§1)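 Human NOS isoform activity read out as conversion of [³H]L-arginine to [³H]L-citrulline. Percent inhibition was measured at 8–12 inhibitor concentrations to derive IC₅₀.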

Nitric oxide synthase 1 [2] = target: Nitric oxide synthase 1 (Homo sapiens, UniProt P29475); assay: Inhibition of human neuronal NOS activity
Chain of Nitric oxide synthase 1 (Homo sapiens, UniProt P29475) (P29475 whole entry): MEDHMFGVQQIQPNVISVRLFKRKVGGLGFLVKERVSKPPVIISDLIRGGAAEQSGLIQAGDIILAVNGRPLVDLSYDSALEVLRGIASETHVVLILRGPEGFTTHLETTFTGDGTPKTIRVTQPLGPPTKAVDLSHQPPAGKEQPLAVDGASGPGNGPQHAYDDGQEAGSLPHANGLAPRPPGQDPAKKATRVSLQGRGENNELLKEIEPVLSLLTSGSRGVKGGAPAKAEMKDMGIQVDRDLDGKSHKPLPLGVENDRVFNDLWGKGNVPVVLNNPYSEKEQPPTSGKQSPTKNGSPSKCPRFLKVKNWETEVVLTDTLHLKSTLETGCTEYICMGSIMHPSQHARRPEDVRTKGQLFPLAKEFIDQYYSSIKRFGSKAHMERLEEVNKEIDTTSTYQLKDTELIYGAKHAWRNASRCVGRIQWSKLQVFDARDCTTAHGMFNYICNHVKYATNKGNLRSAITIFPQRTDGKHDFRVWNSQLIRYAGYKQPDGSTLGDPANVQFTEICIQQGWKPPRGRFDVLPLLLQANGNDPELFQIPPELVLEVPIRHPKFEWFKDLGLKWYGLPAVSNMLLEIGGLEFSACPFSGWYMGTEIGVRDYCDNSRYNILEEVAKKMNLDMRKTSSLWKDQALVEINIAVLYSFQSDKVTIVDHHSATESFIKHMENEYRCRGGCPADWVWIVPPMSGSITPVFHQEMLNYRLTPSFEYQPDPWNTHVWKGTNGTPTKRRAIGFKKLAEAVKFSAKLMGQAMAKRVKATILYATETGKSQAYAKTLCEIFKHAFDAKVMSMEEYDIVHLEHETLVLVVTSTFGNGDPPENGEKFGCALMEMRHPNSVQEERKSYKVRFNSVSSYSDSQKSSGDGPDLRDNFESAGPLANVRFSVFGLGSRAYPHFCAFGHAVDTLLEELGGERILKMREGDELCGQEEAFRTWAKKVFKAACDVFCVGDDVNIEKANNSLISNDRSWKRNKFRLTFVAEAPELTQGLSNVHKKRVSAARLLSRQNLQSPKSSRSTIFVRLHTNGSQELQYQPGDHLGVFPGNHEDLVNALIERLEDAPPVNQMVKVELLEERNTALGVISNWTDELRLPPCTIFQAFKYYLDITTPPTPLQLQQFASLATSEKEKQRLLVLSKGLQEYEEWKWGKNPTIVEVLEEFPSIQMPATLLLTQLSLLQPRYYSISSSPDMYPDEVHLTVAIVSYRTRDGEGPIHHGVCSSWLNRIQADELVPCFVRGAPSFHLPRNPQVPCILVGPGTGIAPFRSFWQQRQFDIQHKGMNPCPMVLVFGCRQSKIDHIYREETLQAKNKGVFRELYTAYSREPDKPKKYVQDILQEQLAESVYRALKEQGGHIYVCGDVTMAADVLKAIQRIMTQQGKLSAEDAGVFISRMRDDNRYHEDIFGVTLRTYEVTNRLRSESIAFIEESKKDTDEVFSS

[3] = target: Nitric oxide synthase, inducible (Homo sapiens, UniProt P35228); assay: Inhibition of human inducible NOS activity; outline: as §1
Chain of Nitric oxide synthase, inducible (Homo sapiens, UniProt P35228) (P35228 whole entry): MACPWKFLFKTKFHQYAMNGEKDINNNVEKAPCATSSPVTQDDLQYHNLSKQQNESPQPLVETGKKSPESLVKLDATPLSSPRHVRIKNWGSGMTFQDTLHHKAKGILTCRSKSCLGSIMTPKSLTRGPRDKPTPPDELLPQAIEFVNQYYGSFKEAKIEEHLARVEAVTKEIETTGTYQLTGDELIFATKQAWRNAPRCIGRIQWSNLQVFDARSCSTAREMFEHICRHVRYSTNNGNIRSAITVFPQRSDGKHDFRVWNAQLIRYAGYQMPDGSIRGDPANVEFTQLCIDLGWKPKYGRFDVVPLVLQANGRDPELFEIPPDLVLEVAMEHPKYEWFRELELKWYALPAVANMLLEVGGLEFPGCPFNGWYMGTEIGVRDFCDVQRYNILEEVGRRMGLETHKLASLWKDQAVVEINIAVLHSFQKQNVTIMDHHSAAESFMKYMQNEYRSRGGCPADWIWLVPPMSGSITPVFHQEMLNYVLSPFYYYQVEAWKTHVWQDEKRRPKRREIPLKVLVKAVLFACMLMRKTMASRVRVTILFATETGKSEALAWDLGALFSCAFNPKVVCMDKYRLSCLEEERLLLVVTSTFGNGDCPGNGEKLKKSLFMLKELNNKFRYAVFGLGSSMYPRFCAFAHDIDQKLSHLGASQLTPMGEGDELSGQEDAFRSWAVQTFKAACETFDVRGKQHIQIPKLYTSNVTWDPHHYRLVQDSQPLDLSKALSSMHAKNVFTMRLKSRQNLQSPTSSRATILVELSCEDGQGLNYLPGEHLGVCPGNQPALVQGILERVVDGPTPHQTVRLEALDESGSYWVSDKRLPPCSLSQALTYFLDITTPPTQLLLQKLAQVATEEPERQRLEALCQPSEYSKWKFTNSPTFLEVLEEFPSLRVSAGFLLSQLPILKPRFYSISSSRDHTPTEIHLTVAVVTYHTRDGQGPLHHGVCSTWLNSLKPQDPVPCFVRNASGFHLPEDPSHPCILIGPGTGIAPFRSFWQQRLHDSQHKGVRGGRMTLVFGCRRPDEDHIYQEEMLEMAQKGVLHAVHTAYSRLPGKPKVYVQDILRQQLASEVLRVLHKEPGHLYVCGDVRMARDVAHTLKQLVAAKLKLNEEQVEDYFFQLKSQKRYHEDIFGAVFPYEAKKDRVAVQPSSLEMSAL

Nitric oxide synthase 1 [4] = target: Nitric oxide synthase 1 (Rattus norvegicus, UniProt P29476); assay: Inhibition of rat neuronal NOS activity
Nitric oxide synthase 3 [5] = target: T2, Nitric oxide synthase 3 (Rattus norvegicus, UniProt Q62600); assay: Inhibition of rat endothelial NOS activity
T2 sequence (Q62600 whole entry): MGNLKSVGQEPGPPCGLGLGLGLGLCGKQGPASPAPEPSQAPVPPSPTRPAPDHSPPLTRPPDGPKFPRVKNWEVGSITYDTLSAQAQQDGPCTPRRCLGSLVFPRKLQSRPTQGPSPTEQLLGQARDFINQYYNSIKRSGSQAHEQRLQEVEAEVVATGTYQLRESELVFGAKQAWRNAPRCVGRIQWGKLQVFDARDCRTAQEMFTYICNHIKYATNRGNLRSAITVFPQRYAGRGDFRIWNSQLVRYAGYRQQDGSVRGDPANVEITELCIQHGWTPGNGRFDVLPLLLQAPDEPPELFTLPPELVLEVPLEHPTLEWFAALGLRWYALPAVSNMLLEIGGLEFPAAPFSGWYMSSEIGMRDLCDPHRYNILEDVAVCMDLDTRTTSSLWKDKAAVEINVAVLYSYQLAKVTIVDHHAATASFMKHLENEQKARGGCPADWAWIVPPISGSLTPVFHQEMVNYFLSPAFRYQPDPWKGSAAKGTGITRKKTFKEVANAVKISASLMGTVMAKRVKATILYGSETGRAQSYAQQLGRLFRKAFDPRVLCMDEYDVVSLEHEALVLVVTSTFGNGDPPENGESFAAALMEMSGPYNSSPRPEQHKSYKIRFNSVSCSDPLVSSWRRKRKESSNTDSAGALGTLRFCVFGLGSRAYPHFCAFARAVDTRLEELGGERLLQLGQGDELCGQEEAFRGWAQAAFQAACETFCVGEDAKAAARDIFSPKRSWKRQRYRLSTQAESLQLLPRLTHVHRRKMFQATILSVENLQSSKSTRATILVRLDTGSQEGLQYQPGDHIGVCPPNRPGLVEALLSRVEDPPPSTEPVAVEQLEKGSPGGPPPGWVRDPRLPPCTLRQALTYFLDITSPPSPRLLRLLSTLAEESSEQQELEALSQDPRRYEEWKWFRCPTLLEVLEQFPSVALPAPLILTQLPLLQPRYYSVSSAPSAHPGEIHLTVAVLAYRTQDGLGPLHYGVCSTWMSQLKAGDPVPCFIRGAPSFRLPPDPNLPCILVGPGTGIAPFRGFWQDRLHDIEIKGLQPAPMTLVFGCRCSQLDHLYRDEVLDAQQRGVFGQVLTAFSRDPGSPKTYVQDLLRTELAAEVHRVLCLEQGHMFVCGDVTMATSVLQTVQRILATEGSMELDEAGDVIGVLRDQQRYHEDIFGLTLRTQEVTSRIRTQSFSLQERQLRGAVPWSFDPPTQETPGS
Outline: (§2)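 Rat NOS isoform activity read out as conversion of radiolabelled L-arginine to L-citrulline. Percent inhibition was measured in duplicate at 8–12 concentrations to give IC₅₀.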

[6] = target: Nitric oxide synthase, inducible (Rattus norvegicus, UniProt Q06518); assay: Inhibition of rat inducible NOS activity; outline: as §2
Chain of Nitric oxide synthase, inducible (Rattus norvegicus, UniProt Q06518) (Q06518 whole entry): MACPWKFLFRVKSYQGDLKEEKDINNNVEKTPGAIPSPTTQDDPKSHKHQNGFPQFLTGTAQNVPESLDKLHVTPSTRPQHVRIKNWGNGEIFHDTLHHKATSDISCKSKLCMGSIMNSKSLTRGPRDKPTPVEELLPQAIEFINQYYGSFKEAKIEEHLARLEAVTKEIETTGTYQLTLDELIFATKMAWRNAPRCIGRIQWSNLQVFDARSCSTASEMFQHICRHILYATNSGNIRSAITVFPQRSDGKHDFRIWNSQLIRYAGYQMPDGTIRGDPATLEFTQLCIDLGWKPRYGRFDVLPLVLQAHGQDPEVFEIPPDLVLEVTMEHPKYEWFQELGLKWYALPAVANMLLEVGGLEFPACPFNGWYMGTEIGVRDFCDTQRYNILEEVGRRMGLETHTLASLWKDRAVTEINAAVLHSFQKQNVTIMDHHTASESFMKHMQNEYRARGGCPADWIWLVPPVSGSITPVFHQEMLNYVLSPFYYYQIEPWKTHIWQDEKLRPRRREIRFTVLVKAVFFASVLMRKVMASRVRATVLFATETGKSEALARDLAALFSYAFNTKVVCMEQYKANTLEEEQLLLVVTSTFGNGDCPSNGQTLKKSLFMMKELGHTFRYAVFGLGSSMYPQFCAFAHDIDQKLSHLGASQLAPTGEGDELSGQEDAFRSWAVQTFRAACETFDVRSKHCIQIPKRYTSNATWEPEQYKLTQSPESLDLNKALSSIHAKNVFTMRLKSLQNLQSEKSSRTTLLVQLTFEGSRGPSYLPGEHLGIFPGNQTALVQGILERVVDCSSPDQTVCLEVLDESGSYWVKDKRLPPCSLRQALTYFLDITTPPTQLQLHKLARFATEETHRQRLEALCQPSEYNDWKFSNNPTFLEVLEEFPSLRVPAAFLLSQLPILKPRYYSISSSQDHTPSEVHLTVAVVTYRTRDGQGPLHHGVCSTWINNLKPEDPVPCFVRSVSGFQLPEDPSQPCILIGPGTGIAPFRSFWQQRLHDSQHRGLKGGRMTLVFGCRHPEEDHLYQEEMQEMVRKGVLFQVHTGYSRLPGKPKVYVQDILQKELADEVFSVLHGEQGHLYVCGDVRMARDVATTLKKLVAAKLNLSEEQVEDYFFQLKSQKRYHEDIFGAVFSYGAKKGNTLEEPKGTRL

| Ratio IC50 (Homo sapiens) | IC50 (Nitric oxide synthase 3 [1]) | IC50 (Nitric oxide synthase 1 [2]) | IC50 [3] | IC50 (Nitric oxide synthase 1 [4]) | SMILES | IC50 (Nitric oxide synthase 3 [5]) | IC50 [6] |
| --- | --- | --- | --- | --- | --- | --- | --- |
| 8 | 16 µM | 2 µM | 64 µM | – | N=C(Nc1ccc2nc(NC3CCOCC3)sc2c1)c1cccs1 | – | – |
| 40 | – | – | – | – | N=C(Nc1ccc2sc(NC3CCN(Cc4ccccc4)CC3)nc2c1)c1cccs1 | – | – |
| 16 | 13 µM | 0.8 µM | 91 µM | – | N=C(Nc1ccc2sc(NC3CCN(Cc4ccc(F)cc4)CC3)nc2c1)c1cccs1 | – | – |
| 18 | – | – | – | – | COC(=O)c1ccc(CN2CCC(Nc3nc4ccc(NC(=N)c5cccs5)cc4s3)CC2)cc1 | – | – |
| 28 | – | – | – | – | COc1ccc(CN2CCC(Nc3nc4ccc(NC(=N)c5cccs5)cc4s3)CC2)cc1 | – | – |
| 27 | – | – | – | – | COc1cccc(CN2CCC(Nc3nc4ccc(NC(=N)c5cccs5)cc4s3)CC2)c1 | – | – |
| – | 5.7 µM | 0.2 µM | 9 µM | – | COc1ccc(CN2CCC(Nc3nc4ccc(N=C(N)c5cccs5)cc4s3)CC2)cc1 | – | – |
| 12 | 59 µM | 5.1 µM | > 100 µM | – | N=C(Nc1ccc2nc(NC3CCN(Cc4ccc(C(=O)O)cc4)CC3)sc2c1)c1cccs1 | – | – |
| 2 | – | – | – | – | N=C(Nc1ccc2nc(NC3CCN(CCc4cnc[nH]4)CC3)sc2c1)c1cccs1 | – | – |
| 40 | 8 µM | 0.2 µM | 14 µM | – | N=C(Nc1ccc2nc(NC3CCN(Cc4ccc(F)cc4)CC3)sc2c1)c1cccs1 | – | – |
| – | 5.2 µM | 0.3 µM | > 100 µM | – | COC(=O)c1ccc(CN2CCC(Nc3nc4ccc(N=C(N)c5cccs5)cc4s3)CC2)cc1 | – | – |

Further lines, the compound ahead of its results:

| SMILES | Ratio IC50 (Homo sapiens) | IC50 (Nitric oxide synthase 3 [1]) | IC50 (Nitric oxide synthase 1 [2]) | IC50 [3] | IC50 (Nitric oxide synthase 1 [4]) | IC50 (Nitric oxide synthase 3 [5]) | IC50 [6] |
| --- | --- | --- | --- | --- | --- | --- | --- |
| N=C(Nc1ccc2nc(N)sc2c1)c1cccs1 | 18 | 2.9 µM | 0.2 µM | 25 µM | – | – | – |
| NC(=Nc1ccc2sc(NC3CCN(Cc4ccccc4)CC3)nc2c1)c1cccs1 | – | 16 µM | 0.4 µM | 48 µM | – | – | – |
| N=C(Nc1ccc2sc(NCCN3CCOCC3)nc2c1)c1cccs1 | 9 | 12 µM | 1.3 µM | 141 µM | – | – | – |
| N=C(Nc1ccc2sc(N)nc2c1)c1cccs1 | 13 | 2.3 µM | 0.2 µM | 79 µM | – | – | – |
| CCSC(=N)Nc1ccc2nc(N)sc2c1 | 7 | 9.2 µM | 1.4 µM | 46 µM | – | – | – |
| N=C(Nc1ccc2nc(NCCc3ccccn3)sc2c1)c1cccs1 | 1 | 0.9 µM | 1.3 µM | 13 µM | 0.05 µM | 3.4 µM | 25 µM |
| N=C(Nc1ccc2sc(NCCc3ccccn3)nc2c1)c1cccs1 | 5 | 6 µM | 1.1 µM | 139 µM | – | – | – |
| CN1CCCC1CCNc1nc2cc(NC(=N)c3cccs3)ccc2s1 (racemic) | 53 | 1.6 µM | 0.03 µM | 15 µM | – | – | – |
| CCSC(=N)Nc1ccc2sc(N)nc2c1 | 3 | – | – | – | – | – | – |
| NC(=Nc1ccc2nc(NC3CCN(CCc4cnc[nH]4)CC3)sc2c1)c1cccs1 | – | 0.7 µM | 0.3 µM | 6 µM | 4.8 µM | 4.6 µM | 26 µM |
| N=C(Nc1ccc2nc(NCCc3ccc(Br)cc3)sc2c1)c1cccs1 | 0.5 | 2.1 µM | 4.4 µM | 75 µM | 4.7 µM | 5.2 µM | – |
| COc1cccc(CN2CCC(Nc3nc4ccc(N=C(N)c5cccs5)cc4s3)CC2)c1 | – | 3.8 µM | 0.1 µM | > 100 µM | 6.7 µM | 1.3 µM | 19 µM |
| N=C(Nc1ccc2nc(NC3CCN(Cc4ccccc4)CC3)sc2c1)c1cccs1 | 12 | 6 µM | 0.5 µM | 14 µM | 0.09 µM | 12.5 µM | 36 µM |
| N=C(Nc1ccc2nc(NCCN3CCOCC3)sc2c1)c1cccs1 | – | 1.5 µM | 0.2 µM | 37 µM | – | 9.1 µM | 44 µM |
| CCSC(N)=Nc1ccc2sc(N)nc2c1 | – | 12 µM | 4.6 µM | 97 µM | – | – | – |
